{
  "source": "ChEMBL document CHEMBL4325899",
  "about": "“Synthesis and photocytotoxic activity of [1,2,3]triazolo[4,5-h][1,6]naphthyridines and [1,3]oxazolo[5,4-h][1,6]naphthyridines” (Eur J Med Chem, 2019)",
  "key": {"MCF7 [1]": {"tested_on": "MCF7", "assay": "Induction of ROS generation in human MCF7 cells at 0.5 to 2 uM preincubated for 30 mins followed by irradiation at 1.5 J/cm2 for 2 hrs in presence of NAC by H2DCFDA probe-based fluorescence assay", "format": "functional, cell-based", "outline": "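This is the DCF assay in MCF7 cells run as for irradiated samples (30 min compound, 10 µM H2DCFDA, 1.5 J/cm²). Before treatment, cells were pre-incubated with N-acetylcysteine at […]. Fluorescence was read 2 h after light exposure, relative to irradiated untreated controls, with three independent experiments.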"}, "HT-29 [2]": {"tested_on": "HT-29", "assay": "Phototoxicity against human HT-29 cells preincubated for 5 mins followed by compound washout and subsequent UV irradiation at 1.5 J/cm2 for 5 mins measured after 72 hrs by MTT assay", "format": "functional, cell-based", "conditions": "HT-29, light or radiation study", "outline": "(§1)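 Compounds were diluted in DMSO (0.5% final), applied in triplicate for 5 min, then washed out with PBS. After medium removal, cells were irradiated on ice for 5 min at 365 nm (1.5 J/cm²) and then kept 72 h at 37 °C. Viability was read by MTT at 540 nm and expressed relative to 0.5% DMSO controls given the same treatment. EC50 is the concentration killing 50%, as the mean ± SD of at least three experiments.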"}, "MCF7 [3]": {"tested_on": "MCF7", "assay": "Phototoxicity against human MCF7 cells preincubated for 5 mins followed by compound washout and subsequent UV irradiation at 1.5 J/cm2 for 5 mins measured after 72 hrs by MTT assay", "format": "functional, cell-based", "conditions": "MCF7, light or radiation study", "outline": "as §1"}, "[4]": {"assay": "Dark toxicity against human HT-29 cells preincubated for 5 mins followed by compound washout and measured after 72 hrs by MTT assay", "format": "cell-based", "outline": "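Cells were plated and allowed to attach overnight. Compounds were diluted in DMSO (0.5% final), with each concentration in triplicate, and applied for 5 min. Cells were then washed in PBS and given fresh medium. Without irradiation, cells were held 72 h at up to 50 μM. MTT (5 mg/mL stock) was added for 4 h, crystals were dissolved in SDS/HCl overnight, and absorbance was read at 540 nm. CC50 is the concentration killing 50% of cells, taken as the mean of at least three experiments.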"}, "A-375": {"tested_on": "A-375", "assay": "Phototoxicity index, ratio of CC50 for human A375 cells to EC50 for human A375 cells under UV irradiation at 1.5 J/cm2"}, "HT-29 [5]": {"tested_on": "HT-29", "assay": "Phototoxicity index, ratio of CC50 for human HT-29 cells to EC50 for human HT-29 cells under UV irradiation at 1.5 J/cm2"}, "[6]": {"assay": "Phototoxicity index, ratio of CC50 for human MCF10A cells to EC50 for human MCF10A cells under UV irradiation at 1.5 J/cm2", "format": "cell-based, MCF-10A", "conditions": "read-out: Ratio CC50/EC50"}, "MCF7 [7]": {"tested_on": "MCF7", "assay": "Cell cycle arrest in human MCF7 cells assessed as accumulation at G0/G1 phase at EC25 after 24 hrs under UV-irradiation by propidium iodide staining-based flow cytometric analysis (reference value: 44.2%)", "format": "functional"}, "MCF7 [8]": {"tested_on": "MCF7", "assay": "Cell cycle arrest in human MCF7 cells assessed as accumulation of cells at G2/M phase at EC25 after 24 hrs under UV-irradiation by propidium iodide staining-based flow cytometric analysis (reference value: 26.3%)", "format": "functional"}, "MCF7 [9]": {"tested_on": "MCF7", "assay": "Induction of apoptosis in human MCF7 cells assessed as apoptotic cells at EC25 to EC75 after 4 hrs in presence of photoirradiation by Annexin V-FITC/propidium iodide staining-based flow cytometric analysis relative to control", "format": "functional"}, "MCF7 [10]": {"tested_on": "MCF7", "assay": "Induction of apoptosis in human MCF7 cells assessed as necrotic cells at EC25 to EC75 after 4 hrs in presence of photoirradiation by Annexin V-FITC/propidium iodide staining-based flow cytometric analysis relative to control", "format": "functional"}, "MCF7 [11]": {"tested_on": "MCF7", "assay": "Induction of mitochondrial dysfunction in human MCF7 cells assessed as perinuclear clustering at 2 uM after 20 mins in presence of UV irradiation by Mitotracker Orange CMTM-ROS staining-based confocal microscopic analysis", "format": "functional, cell-based", "outline": "(§2)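 MCF7 cells (4x10⁵) were plated on glass slides for 24 h. They were then loaded with MitoTracker Orange CMTM-ROS (150 nM) for 45 min in phenol-red-free, serum-free medium, before 2 µM compound and UV photoactivation. Cells were fixed in 2% PFA 20 min or 2 h after UV and imaged confocally (ex 543 nm, em 560–620 nm). PMA (400 nM) served as ROS-inducer control.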"}, "MCF7 [12]": {"tested_on": "MCF7", "assay": "Induction of mitochondrial dysfunction in human MCF7 cells assessed as organelles fusion at 2 uM after 120 mins in presence of UV irradiation by Mitotracker Orange CMTM-ROS staining-based confocal microscopic analysis", "format": "functional, cell-based", "outline": "as §2"}, "MCF7 [13]": {"tested_on": "MCF7", "assay": "Induction of mitochondrial dysfunction in human MCF7 cells assessed as organelle swelling at 2 uM after 120 mins in presence of UV irradiation by Mitotracker Orange CMTM-ROS staining-based confocal microscopic analysis", "format": "functional, cell-based", "outline": "as §2"}, "MCF7 [14]": {"tested_on": "MCF7", "assay": "Induction of lysosomal activation in human MCF7 cells at 2 uM after 20 mins in presence of UV irradiation by Lysotracker Green DND 26 staining-based confocal microscopic analysis", "format": "functional, cell-based", "outline": "(§3)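 MCF7 cells (4x10⁵) on glass slides were loaded with LysoTracker Green DND-26 (175 nM) for 45 min in phenol-red-free, serum-free medium, before 2 µM compound with or without UV activation. Cells were fixed in 2% PFA 20 min or 2 h after UV and imaged confocally (ex 488 nm, em 500–530 nm). Controls were untreated cells with and without irradiation, and cells given PMA (400 nM).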"}, "MCF7 [15]": {"tested_on": "MCF7", "assay": "Induction of lysosomal activation in human MCF7 cells assessed as late apoptotis at 2 uM after 2 hrs in presence of UV irradiation by Lysotracker Green DND 26 staining-based confocal microscopic analysis", "format": "functional, cell-based", "outline": "as §3"}, "[16]": {"assay": "Solubility of the compound in DMSO", "format": "physicochemical"}, "MCF7 [17]": {"tested_on": "MCF7", "assay": "Cell cycle arrest in human MCF7 cells assessed as accumulation of cells at S phase at EC50 after 24 hrs under UV-irradiation by propidium iodide staining-based flow cytometric analysis (reference value: 24.7%)", "format": "functional"}, "MCF7 [18]": {"tested_on": "MCF7", "assay": "Cell cycle arrest in human MCF7 cells assessed as accumulation of cells at G2/M phase at EC50 after 24 hrs under UV-irradiation by propidium iodide staining-based flow cytometric analysis (reference value: 26.3%)", "format": "functional"}, "MCF7 [19]": {"tested_on": "MCF7", "assay": "Cell cycle arrest in human MCF7 cells assessed as accumulation of cells at subG1 phase at EC75 after 24 hrs under UV-irradiation by propidium iodide staining-based flow cytometric analysis (reference value: 4.8%)", "format": "functional"}, "MCF7 [20]": {"tested_on": "MCF7", "assay": "Cell cycle arrest in human MCF7 cells assessed as accumulation of cells at G0/G1 phase at EC75 after 24 hrs under UV-irradiation by propidium iodide staining-based flow cytometric analysis (reference value: 44.2%)", "format": "functional"}, "MCF7 [21]": {"tested_on": "MCF7", "assay": "Cell cycle arrest in human MCF7 cells assessed as accumulation of cells at S phase at EC75 after 24 hrs under UV-irradiation by propidium iodide staining-based flow cytometric analysis (reference value: 24.7%)", "format": "functional"}, "MCF7 [22]": {"tested_on": "MCF7", "assay": "Cell cycle arrest in human MCF7 cells assessed as accumulation of cells at G2/M phase at EC75 after 24 hrs under UV-irradiation by propidium iodide staining-based flow cytometric analysis (reference value: 26.3%)", "format": "functional"}, "[23]": {"assay": "Drug localization in cytoplasm of human MCF7 cells assessed as punctate formation at 2 uM measured within 10 mins by confocal microscopic analysis", "format": "ADME, subcellular", "conditions": "mcf7, 10 min"}},
  "note": "Calls of active or inactive are those of the source. The calls are words filed in the database; no cut-off is given here.",
  "data": [
    {"smiles": "COc1ccc(-c2nc3c(nc(C)c4ccc(-c5ccccc5)nc43)o2)cc1", "values": [
      {"measurement": "Activity", "setting": "MCF7 [1]", "value": "inactive"},
      {"measurement": "EC50", "setting": "HT-29 [2]", "value": 12, "unit": "nM"},
      {"measurement": "EC50", "setting": "MCF7 [3]", "value": 10, "unit": "nM"},
      {"measurement": "CC50 at 72 h", "setting": "[4]", "value": "> 50000", "unit": "nM"},
      {"measurement": "Ratio CC50/EC50", "setting": "A-375", "value": ">4545"},
      {"measurement": "Ratio CC50/EC50", "setting": "HT-29 [5]", "value": ">4167"},
      {"measurement": "selectivity ratio", "setting": "[6]", "value": "> 58"},
      {"measurement": "Activity", "setting": "MCF7 [7]", "value": 44.1, "unit": "%"},
      {"measurement": "Activity", "setting": "MCF7 [8]", "value": 26.8, "unit": "%"},
      {"measurement": "Activity", "setting": "MCF7 [9]", "value": "34 - 50%"},
      {"measurement": "Activity", "setting": "MCF7 [10]", "value": 10, "unit": "%"},
      {"measurement": "Activity", "setting": "MCF7 [11]", "value": "Active"},
      {"measurement": "Activity", "setting": "MCF7 [12]", "value": "Active"},
      {"measurement": "Activity", "setting": "MCF7 [13]", "value": "Active"},
      {"measurement": "Activity", "setting": "MCF7 [14]", "value": "Active"},
      {"measurement": "Activity", "setting": "MCF7 [15]", "value": "Active"},
      {"measurement": "solubility", "setting": "[16]", "value": "Soluble"},
      {"measurement": "Activity", "setting": "MCF7 [17]", "value": 25.6, "unit": "%"},
      {"measurement": "Activity", "setting": "MCF7 [18]", "value": 26.9, "unit": "%"},
      {"measurement": "Activity", "setting": "MCF7 [19]", "value": 4.4, "unit": "%"},
      {"measurement": "Activity", "setting": "MCF7 [20]", "value": 42.4, "unit": "%"},
      {"measurement": "Activity", "setting": "MCF7 [21]", "value": 26.3, "unit": "%"},
      {"measurement": "Activity", "setting": "MCF7 [22]", "value": 26.9, "unit": "%"},
      {"measurement": "Drug uptake", "setting": "[23]", "value": "Active"}
    ]}
  ]
}
